High-throughput results from PubChem BioAssay.
MrgX1 antagonist – human MrgX1 receptor antagonism, primary screen; Q96LB2; MRGX1-HEK293 calcium flux, Fluo-4, BAM8-22 antagonism; active compounds read low; B-score at 10 µM; 310,000 compounds, 1.3% hits; AID 588676;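 active = calcium-response B-score plate-corrected more than 3 library SD below zero, starting fluorescence within 5 deviations, no agonist response on first addition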;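 note: peak minus trough fluorescence over baseline after final BAM8-22 challenge near maximal dose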
Target sequence (Q96LB2 whole entry, looked up): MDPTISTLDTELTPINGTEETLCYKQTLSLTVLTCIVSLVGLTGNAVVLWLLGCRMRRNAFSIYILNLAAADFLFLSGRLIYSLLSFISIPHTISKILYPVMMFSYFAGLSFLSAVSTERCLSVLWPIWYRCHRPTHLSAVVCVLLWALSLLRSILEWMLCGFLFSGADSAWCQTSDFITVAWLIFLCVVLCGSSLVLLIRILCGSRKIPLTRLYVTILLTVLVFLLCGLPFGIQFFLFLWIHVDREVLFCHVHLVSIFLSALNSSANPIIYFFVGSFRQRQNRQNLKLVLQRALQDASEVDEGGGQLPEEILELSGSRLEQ
MrgX1 agonist – human MrgX1 receptor agonism, primary screen. Q96LB2. MrgX1-HEK293 cells, Fluo-4 calcium fluorescence, agonist mode; active compounds read high. B-score at 10 µM. AID 588627. 310,000 compounds, 0.44% hits;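 active = calcium response B-score plate-corrected fluorescence ratio at least 3 library SD, with starting fluorescence B-score inside 5 SD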
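Material: HEK293 cells stably expressing human MrgX1 receptor | Quantity: 15,000 cells per well | Times: Cells plated overnight, dye loaded 0.5 h 37 °C, 0.5 h room temperature | Measured by: Kinetic Fluo-4 NW fluorescence of intracellular calcium | Control set: Positive and negative controls per plate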
RGS4 pot – potentiators or activators of RGS4. HEK293 M3R/inducible RGS4, carbachol calcium flux Fluo4; active compounds read low. 310,000 compounds, 0.92% hits. B-score at 10 µM;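 active = B-score of the integrated calcium signal more than 4 SD below the library mean, with starting fluorescence not abnormally high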;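 note: negative B-score means reduced calcium response which marks RGS4 activation or potentiation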
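test system = M3R-expressing HEK293 line, RGS4 induced by doxycycline | probe or stimulus = carbachol at ECmax as muscarinic agonist stimulus | timing = dye loading 30 min 37 °C, buffer rest 30 min RT | signal = calcium dye Fluo4 fluorescence | evaluation = B score from integrated fluorescence ratio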
RGS4 inh – inhibitors of human RGS4; HEK293 M3R/RGS4 inducible, Fluo-4 calcium flux; active compounds read high; triggered by carbachol at its EC20; 310,000 compounds, 0.45% hits; P49798; B-score at 10 µM;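 active = B-score, a plate-corrected calcium signal, over three deviations above library mean, with baseline fluorescence within five deviations of library mean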;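 note: RGS4 expression induced by doxycycline in cells with stable M3 receptor; B-score is computed from the integrated fluorescence ratio over baseline after carbachol; higher B-score means a larger calcium signal and so more RGS4 inhibition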
Target sequence (P49798 whole entry, looked up): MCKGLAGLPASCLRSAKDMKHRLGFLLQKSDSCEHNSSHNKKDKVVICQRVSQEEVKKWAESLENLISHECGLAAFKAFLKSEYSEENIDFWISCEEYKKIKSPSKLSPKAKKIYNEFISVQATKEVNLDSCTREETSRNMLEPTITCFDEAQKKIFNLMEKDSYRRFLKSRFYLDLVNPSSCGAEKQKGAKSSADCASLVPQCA
MrgX1 allo act – allosterically activates human MrgX1 receptor signaling; 310,000 compounds, 0.63% hits; B-score at 10 µM; AID 588675; Q96LB2; MrgX1-HEK293, Fluo-4 calcium flux, FDSS; active compounds read high;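 active = plate-corrected calcium response at least 3 library SD above typical, normal starting fluorescence, not activating the receptor alone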;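 note: compound read alongside a low EC10 to EC30 dose of BAM8-22 agonist; peak minus trough fluorescence over baseline measured at the second addition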
Numbers without * were called inactive; i = inactive; . = no result shown. Hits are enriched below; roughly 3.5% of the tested compounds scored in any of these assays.

SMILES	MrgX1 antagonist	MrgX1 agonist	RGS4 pot	RGS4 inh	MrgX1 allo act
O=C(O)CCC(=O)Nc1ccc(C(=O)OC2CCCCC2)cc1	i	i	i	i	i
Cc1cc(C)c2nc(N3C(=O)C(O)=C(C(=O)c4ccco4)C3c3ccco3)sc2c1 (stereo unspecified)	i	i	-7.94*	i	i
COc1ccc(C(=O)COC(=O)c2c(-c3ccccc3)noc2C)c(OC)c1	i	i	i	i	i
O=C(/C=C/c1ccccc1)c1cc(Br)ccc(=O)c1O	i	i	i	i	11.4*
COc1cc(/C=C2/N=C(c3ccccc3)OC2=O)c(F)cc1OCc1ccccc1	-4.86*	i	i	i	i
CSc1nc2c(c(=O)[nH]c(=O)n2C)n1Cc1ccccc1Cl	i	i	i	i	i
COc1ccc(NC(=O)N2CCCC(C(=O)NCCc3ccccc3)C2)cc1 (stereo unspecified)	i	i	i	i	i
Cc1ccc(N2CC(=O)Nc3c(oc4nc(-c5ccccc5)cc(C)c34)C2=O)cc1	i	i	i	i	i
CCCOC(=O)c1ccc(Oc2cn[nH]c2-c2ccc(OC)cc2O)cc1	i	i	-7.53*	i	i
O=C(NCc1cccc(Cl)c1)c1cccc(OC2CCN(C(=O)C3CC3)CC2)c1	-5.65*	i	i	i	i
O=c1c2ccc([N+](=O)[O-])cc2ncn1CCOc1ccc(Cl)cc1	i	i	-8.16*	i	i
O=C(CCc1ccc(Oc2cc([N+](=O)[O-])cc([N+](=O)[O-])c2)cc1)N1CCCCCC1	i	i	-9.99*	i	i
CCOC(=O)CSc1nc(N)c(C#N)c(-c2cccs2)c1C#N	i	i	i	i	i
Cc1ccc(C2C3=C(CCCC3=O)Nc3c2c(C)nn3-c2ccccn2)o1 (stereo unspecified)	i	i	i	i	i
CCN(CC)CCSc1nc2ccccc2c(=S)n1-c1ccccc1	i	i	-8.03*	i	i
O=C(NC(=S)NNC(=O)c1cccs1)c1ccco1	i	28.5*	i	i	i
NS(=O)(=O)c1ccc(CCNCc2cc(Cl)ccc2OCc2ccccc2)cc1	-7.16*	i	i	i	i
COCc1cc(Sc2cccc(Cl)c2Cl)nc(-c2ccccc2)n1	i	i	i	i	8.03*
O=C(CSc1nc2ccc(Nc3nc(N4CCCC4)nc(N4CCCC4)n3)cc2s1)NCc1ccco1	i	i	i	i	i
C/C(=C\C(=O)c1ccc(Br)cc1)Nc1cccc(Cl)c1	i	i	-8.09*	i	i
Cc1cc(NC(=O)CSc2nnc(N)s2)c([N+](=O)[O-])cc1C	-7.05*	i	i	i	i
O=C(CNC(=O)c1ccccc1F)N/N=C\C=C\c1ccccc1	i	i	i	i	i
CCn1c(C(=O)O)c(CC(=O)N(C)c2ccc(OC)cc2OC)c2ccccc21	i	i	i	i	i
COc1ccc(OCC(=O)Nc2ccccc2N2CCN(C)CC2)cc1	i	i	i	i	i
CC(C)(C)CN1CCC(Oc2cccc(C(=O)NCCCOc3cccnc3)c2)CC1	i	i	i	i	i
SMILES	MrgX1 antagonist	MrgX1 agonist	RGS4 pot	RGS4 inh	MrgX1 allo act
CCOc1ccc(/C=C2\SC(=S)N(NS(=O)(=O)c3ccccc3)C2=O)cc1OC	i	i	i	i	i
CC(=O)N(c1nc(/C=C\C(=O)O)cs1)c1ccccc1F	i	32.4*	i	i	i
NNC(=O)c1oc2nc(-c3cccs3)cc(-c3ccco3)c2c1N	i	i	-9.68*	i	i
CCc1ccccc1NC(=S)N1N=CCC1c1ccccc1 (stereo unspecified)	i	37.4*	i	i	i
O=C(Cn1c(C(F)(F)F)nc2ccccc21)N/N=C/c1ccco1	i	i	i	i	i
CN(C)CCN(C(=O)c1ccc(S(=O)(=O)N(C)C)cc1)c1nc2cc3c(cc2s1)OCCO3	i	i	i	i	i
Cc1c(N2C(=O)/C(=C\c3ccc(N(C)C)cc3)N(C)C2=S)c(=O)n(-c2ccccc2)n1C	-4.52*	i	.	.	i
CCN(CC)C(=O)Oc1ccc2oc(=O)cc(-c3cc4cccc(OC)c4o3)c2c1	i	i	-7.21*	i	i
CCS(=O)(=O)C1=NN2C(=N)/C(=C\c3ccc(OC(=O)c4ccco4)cc3)C(=O)N=C2S1	i	i	i	i	8.56*
Cc1cccc(-c2nc3c(c(SCC(=O)N4CCOCC4)n2)COC(C)(C)C3)c1	i	i	i	i	i
Clc1ccc(CSc2cc3c(nn2)-c2ccccc2CC3)cc1Cl	i	i	-8.07*	i	i
Cc1ccccc1N=C1SC(CC(=O)Nc2ccc3ccccc3c2)C(=O)N1Cc1ccccn1 (stereo unspecified)	-9.74*	i	i	i	i
COCCN=c1scc(-c2cccs2)n1/N=C(\C)c1ccco1	i	i	i	i	14.8*
Oc1cc(Br)ccc1C=Nc1ccc(N2CCCCC2)cc1	i	i	i	i	i
COC(=O)c1ccccc1NC(=O)COc1ccccc1[N+](=O)[O-]	-4.63*	i	i	i	i
COc1ccc(/C=C/c2cccc[n+]2C)c(O)c1	i	i	i	i	i
COc1ccc(-n2nc(C(=O)NCC(=O)NCCCN3CC(C)CC(C)C3)c3ccccc3c2=O)cc1OC (stereo unspecified)	i	i	i	i	i
c1ccc(-c2ccc3ccccc3n2)cc1	i	i	i	i	i
CCc1c(C)nc(SCC(=O)N2CC(C)OC(C)C2)[nH]c1=O (stereo unspecified)	i	i	i	i	i
CCOC(=O)c1cnc(Nc2nc3ccccc3o2)nc1C	i	i	i	i	i
COC(=O)c1c(-c2cccc(C)c2)csc1NC(=O)C1CCCO1 (stereo unspecified)	i	i	i	i	i
CCN(CC)CCNC(=O)c1ccc(NC(=O)c2cn(-c3ccc(F)cc3)nc2-c2cccc(OC)c2)cc1	i	i	-10.9*	i	i
CC(C)c1ccc2nc3sc(C(=O)N4CCc5ccccc5C4)c(N)c3cc2c1	-5.85*	i	i	i	i
Clc1ccccc1/C=N/c1cc(-c2ccccc2)nn1-c1ccccc1	-4.92*	i	i	i	i
